Data taken from ChEMBL document CHEMBL3232894, “Discovery of AMG 925, a FLT3 and CDK4 dual kinase inhibitor with preferential affinity for the activated state of FLT3” (J Med Chem, 2014).
The source made the active and inactive calls. No cut-off for these calls is given here.

Key:
MOLM-13 [1] = assay: Induction of apoptosis in human MOLM13 cells harboring FLT3 ITD mutant at 1 uM after 48 hrs by Annexin V/Sytox Green staining based flow cytometry; format: functional
Outline: (§1)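 MOLM13, sorafenib-resistant MOLM13 and U937 cells were each exposed to compound at 1 μM for 48 h. Cells were then stained with Annexin V/Sytox Green and analysed by flow cytometry. Readout is apoptotic cells as a percentage of all cells analysed.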

U-937 [2] = assay: Antiproliferative activity against human U937 cells assessed as incorporation of [3H]thymidine into DNA after 72 hrs by beta-plate counting analysis
Tumour = assay: Decrease in STAT5 phosphorylation at Tyr694 in tumor of CrTac:NCR-Foxn1nu (NCR) nude mouse xenografted with human MOLM13 cells at 50 to 150 mg/kg, po after 3 to 24 hrs; format: functional, organism-based; details: Neoplasm, MOLM-13
Outline: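 MOLM13 tumor-bearing mice received a single oral dose of 50, 75 or 150 mg/kg. Tumors were harvested at 3, 6 and 24 h, and lysates were assayed for pSTAT5 and pRb. Unbound plasma levels were measured at the same time points. Results are mean ± SEM, n = 3 per group and n = 6 for vehicle.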

[3] = Clearance in iv dosed rat; format: ADME, organism-based; details: in vivo
Outline: (§2)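 Intravenous and oral (gavage, solution) PK in rat, dog and cynomolgus monkey. The rat vehicle for both routes was water/acetate/tween at pH 4, 96/3/1 (v/v/v). Dog and monkey iv doses used 40% PG aqueous solution at pH 2, and their oral doses used 20% captisol aqueous solution.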

COLO 205 = assay: Antiproliferative activity against Rb-positive human COLO205 cells assessed as incorporation of [14C]thymidine into DNA after 72 hrs by beta-plate counting analysis
[4] = biological target: Cyclin-dependent kinase 1/cyclin B1 (Homo sapiens, UniProt P06493); assay: Inhibition of CDK1/cyclin B (unknown origin) using histone H1 as substrate after 60 mins by scintillation counting analysis in presence of [r-33P]ATP; format: protein-complex assay
Mus musculus = assay: Toxicity in po dosed CrTac:NCR-Foxn1nu (NCR) nude mouse xenografted with human MOLM13 cells administered qd for 8 days; format: organism-based, MOLM-13; details: in vivo, 192 h
Outline: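 Body weight tracked throughout the 8-day once-daily oral study in NCR nude mice carrying MOLM13 xenografts. Doses were 25, 50, 75 and 150 mg/kg, with a vehicle control.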

MOLM-13 [5] = assay: Induction of apoptosis in sorafenib-resistant human MOLM13 cells harboring FLT3 ITD+D835Y mutant at 1 uM after 48 hrs by Annexin V/Sytox Green staining based flow cytometry; format: functional; outline: as §1
MOLM-13 [6] = assay: Antiproliferative activity against human MOLM13 cells harboring FLT3 ITD mutant assessed as incorporation of [3H]thymidine into DNA after […] by beta-plate counting analysis; format: functional, cell-based
[7] = Elimination half-life in iv dosed rat; format: ADME, organism-based; details: in vivo, read-out: beta t1/2 (converted); outline: as §2
U-937 [8] = assay: Induction of apoptosis in human U937 cells harboring wild type FLT3 at 1 uM after 48 hrs by Annexin V/Sytox Green staining based flow cytometry; format: functional; outline: as §1
MOLM-13 [9] = assay: Antiproliferative activity against human MOLM13 cells harboring FLT3 ITD mutant assessed as incorporation of [3H]thymidine into DNA after 72 hrs by beta-plate counting analysis; format: functional, cell-based
[10] = Volume of distribution at steady state in iv dosed rat; format: ADME, organism-based; details: in vivo, read-out: Vdss; outline: as §2
[11] = biological target: T1, Receptor-type tyrosine-protein kinase FLT3 (Homo sapiens, UniProt P36888); assay: Inhibition of GST-fused human FLT3 cytoplasmic domain (amino acids 564 to 993) using Ulight-JAK1 as substrate after 1 hr by TR-FRET assay
T1 sequence (P36888 whole entry): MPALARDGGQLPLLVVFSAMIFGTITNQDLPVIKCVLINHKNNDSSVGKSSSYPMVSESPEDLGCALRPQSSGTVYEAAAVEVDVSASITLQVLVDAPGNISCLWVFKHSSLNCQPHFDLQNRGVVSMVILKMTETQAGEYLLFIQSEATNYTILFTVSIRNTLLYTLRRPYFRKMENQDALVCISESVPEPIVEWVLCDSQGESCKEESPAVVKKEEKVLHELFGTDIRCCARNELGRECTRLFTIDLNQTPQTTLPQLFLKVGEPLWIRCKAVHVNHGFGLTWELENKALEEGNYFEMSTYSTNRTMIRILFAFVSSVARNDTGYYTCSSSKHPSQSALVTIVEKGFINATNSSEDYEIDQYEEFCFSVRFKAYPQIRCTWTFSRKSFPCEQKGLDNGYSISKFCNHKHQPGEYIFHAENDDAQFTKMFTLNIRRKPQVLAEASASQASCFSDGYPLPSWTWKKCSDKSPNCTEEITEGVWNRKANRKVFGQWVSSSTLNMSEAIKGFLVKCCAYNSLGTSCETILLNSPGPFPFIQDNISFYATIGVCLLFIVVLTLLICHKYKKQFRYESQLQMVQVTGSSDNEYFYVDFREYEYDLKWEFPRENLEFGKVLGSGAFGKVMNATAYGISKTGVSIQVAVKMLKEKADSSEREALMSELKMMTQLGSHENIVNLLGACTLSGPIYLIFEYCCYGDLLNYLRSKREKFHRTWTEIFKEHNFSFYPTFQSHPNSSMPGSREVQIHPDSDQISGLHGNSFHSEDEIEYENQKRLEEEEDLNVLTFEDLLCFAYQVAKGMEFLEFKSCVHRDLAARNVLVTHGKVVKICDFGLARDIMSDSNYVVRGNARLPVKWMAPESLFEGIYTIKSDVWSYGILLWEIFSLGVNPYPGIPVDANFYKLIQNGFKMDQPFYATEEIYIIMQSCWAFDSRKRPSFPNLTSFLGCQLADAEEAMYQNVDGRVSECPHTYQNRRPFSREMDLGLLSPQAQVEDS

Cyclin-dependent kinase 1/cyclin B1, sequence (P06493 whole entry): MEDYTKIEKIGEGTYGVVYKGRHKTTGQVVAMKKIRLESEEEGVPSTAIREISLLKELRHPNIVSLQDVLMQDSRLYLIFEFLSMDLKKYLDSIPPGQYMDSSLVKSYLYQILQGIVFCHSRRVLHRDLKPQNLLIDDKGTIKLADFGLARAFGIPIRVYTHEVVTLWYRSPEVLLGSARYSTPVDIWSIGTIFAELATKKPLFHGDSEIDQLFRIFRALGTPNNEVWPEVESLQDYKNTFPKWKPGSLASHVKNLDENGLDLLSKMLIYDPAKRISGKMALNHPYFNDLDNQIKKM
Cyclin-dependent kinase 1/cyclin B1, sequence (P14635 whole entry, further chain): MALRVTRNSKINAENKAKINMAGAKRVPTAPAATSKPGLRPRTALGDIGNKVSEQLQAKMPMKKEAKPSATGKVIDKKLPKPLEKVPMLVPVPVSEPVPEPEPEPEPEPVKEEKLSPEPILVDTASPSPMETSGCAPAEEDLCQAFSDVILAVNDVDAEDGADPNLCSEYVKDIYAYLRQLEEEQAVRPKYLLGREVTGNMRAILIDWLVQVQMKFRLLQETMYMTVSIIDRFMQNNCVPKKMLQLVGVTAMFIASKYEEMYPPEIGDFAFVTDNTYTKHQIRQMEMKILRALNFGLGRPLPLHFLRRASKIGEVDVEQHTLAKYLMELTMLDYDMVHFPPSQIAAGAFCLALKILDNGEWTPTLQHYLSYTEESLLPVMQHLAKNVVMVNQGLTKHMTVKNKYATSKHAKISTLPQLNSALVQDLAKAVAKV

For `C[C@H]1CC[C@H](n2c3cnccc3c3cnc(Nc4ccc5c(n4)CCN(C(=O)CO)C5)nc32)CC1`, the Activity (MOLM-13 [1]) was 82.3%, the IC50 (U-937 [2]) was 52 nM and the inhibition (Tumour) was “Active”. The clearance [3] was 6.5 mL/min/kg, the IC50 (COLO 205) was 55 nM and the IC50 [4] was 2220 nM. The Activity (Mus musculus) was “Non-toxic”, the Activity (MOLM-13 [5]) was 70.86% and the IC50 (MOLM-13 [6]) was 28 nM. It also gave a half-life [7] of 5.5 h, an Activity (U-937 [8]) of 23.68% and an IC50 (MOLM-13 [9]) of 19 nM. For the same compound, the Vd [10] was 1.8 L/kg and the IC50 [11] was 1 nM.
